In PubChem BioAssay AID588627 (Johns Hopkins Ion Channel Center, 2011):
Hit rate of the full screen: of about 310,000 compounds, about 1,400 (0.45%) were called active.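 How the source made its calls: active means calcium response B-score plate-corrected fluorescence ratio at least 3 library SD, with starting fluorescence B-score inside 5 SD; inactive means the rest.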 The entries come from a sample that favours actives as a whole.

biological target: Mas-related G-protein coupled receptor member X1 (Homo sapiens) (UniProt Q96LB2); experiment: agonists of human MrgX1 receptor, primary screen, HEK293 cells, Fluo-4 calcium flux (AID 588627); conditions: Fluo-4 calcium fluorescence, agonist mode, at 10 µM; hits give high values;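 on B-score: B-score of the peak-minus-trough calcium fluorescence change over baseline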
How it was run: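 Test system: HEK293 cells stably expressing human MrgX1 receptor; amount: 15,000 cells per well; doses: compound delivered in addition one of three; times: overnight plating before 1 h dye loading; detection: Fluo-4 NW calcium-flux fluorescence, kinetic read; read-out basis: B-scored fluorescence response ratio; controls: positive and negative controls per plate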

Chain of Mas-related G-protein coupled receptor member X1 (Homo sapiens) (Q96LB2 whole entry, looked up): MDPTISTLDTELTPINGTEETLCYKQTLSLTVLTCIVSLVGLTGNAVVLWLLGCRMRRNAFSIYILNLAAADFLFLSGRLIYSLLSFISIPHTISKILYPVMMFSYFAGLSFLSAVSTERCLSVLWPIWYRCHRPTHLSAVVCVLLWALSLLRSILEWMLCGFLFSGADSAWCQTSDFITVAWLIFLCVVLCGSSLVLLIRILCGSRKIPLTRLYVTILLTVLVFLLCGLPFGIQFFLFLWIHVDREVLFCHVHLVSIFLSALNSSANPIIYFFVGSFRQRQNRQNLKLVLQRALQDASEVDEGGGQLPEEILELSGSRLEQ

Compound | B-score
Cc1ccc(NC(=O)c2ccn(C(=O)Nc3ccccc3)n2)c(C)c1 | inactive
CN(c1ccccc1)c1ccc(/C=c2\s/c(=C(/C#N)C(=O)C(C)(C)C)n(Cc3ccco3)c2=O)cc1 | 193 (active)
CCOc1c(Nc2cccc(Cl)c2)c(=O)c1=O | inactive
Cc1ccc(NS(=O)(=O)c2cc3c(cc2C)NC(=O)CO3)cc1 | inactive
CCCC[C@@H]1CN=C(N)N1CCCC | inactive
CCN(CC)S(=O)(=O)c1ccc(N2CCCC2)c(NS(=O)(=O)c2cccs2)c1 | inactive
CC(=O)OCC(COC(C)=O)OC(C)=O | inactive
COc1ccc(OC)c(NC(=O)c2ccc3c(c2)C(=O)N(c2ccc(OC(C)=O)cc2)C3=O)c1 | inactive
COc1cc(SC#N)ccc1N=Cc1c(C)[nH]n(-c2ccc(C)cc2)c1=O | inactive
O=[N+]([O-])c1ccc2c(c1)C(O)n1nc(-c3ccccc3)nc1S2 (centres undefined) | inactive
C/C(=C\c1ccco1)C1Nc2cccc3cccc(c23)N1 | inactive
C#CCOc1ccc(/C=C2/C(=O)NN(c3ccccc3)C2=O)cc1OC | inactive
COc1ccc(Cl)cc1C(=O)NNC(=S)NC(=O)/C=C/c1ccco1 | 51.7 (active)
CCNc1nc(-c2cc3ccccc3o2)cs1 | inactive
COc1ccc(N2CC(C)Cn3c2nc2c3c(=O)n(Cc3ccccc3F)c(=O)n2C)c(OC)c1 (centres undefined) | inactive
COC(=O)c1ccc(NC(=O)CN(c2ccc(C)cc2)S(=O)(=O)c2c(C)n[nH]c2C)cc1 | inactive
CCN1/C(=C/c2ccc3ccc(C)cc3[n+]2CC)Sc2ccccc21 | 123 (active)
CCCCN1C(N)=NC[C@@H]1CC1CCCCC1 | 36.9 (active)
Cc1ccc(OCC(=O)NC(C)c2ccccc2)cc1C (centres undefined) | inactive
O=C(NCc1cccnc1)c1cnc2ccccc2n1 | inactive
O=C1c2ccccc2C(=O)N1c1cccc2ccccc12 | inactive
CCC1(c2ccccc2)NC(=O)N(CC(=O)c2ccc3c(c2)OCO3)C1=O (centres undefined) | inactive

Compound | B-score
CCC(C)c1ccc(O)c(/C=N/O)c1 (centres undefined) | inactive
COc1cc(OC)cc(C(=O)N[C@H](C(=O)OCC(=O)NC(C)c2ccccc2)C(C)C)c1 (some centres undefined) | 36 (active)
O=C(N/N=C/c1cc(Br)c(O)c([N+](=O)[O-])c1)C(O)(c1ccccc1)c1ccccc1 | inactive
CCc1noc(C)c1C(=O)NNC(=O)c1ccc(F)cc1 | inactive
CC(C)(C)N(Cc1ccccc1)C(=O)c1ccncc1 | inactive
CCCCN1C(=O)/C(=C/C=C2/C=Cc3ccccc3N2CC)SC1=S | inactive
COC(=O)CNC(c1ccccc1Cl)c1cc(Br)ccc1NC(=O)CCN1CCOCC1 (centres undefined) | inactive
CC(=O)Nc1ccc(NC(=O)CS(=O)(=O)c2cn(CC(=O)N3CCCCC3)c3ccccc23)cc1 | inactive
COc1cc(/C=C2/C(=O)NN(c3cccc(Cl)c3)C2=O)cc(Br)c1O | 45.3 (active)
COc1cc(NC(=O)C2=C(C)OCCS2)c(Cl)cc1C(=O)NCCN1CCN(C)CC1 | inactive
c1ccc2c(CSCc3nc4ccccc4[nH]3)cccc2c1 | inactive
COc1ccc2[nH]cc(CCN3C(=O)c4ccc(C(=O)O)cc4C3=O)c2c1 | inactive
CCS(=O)(=O)c1cc([N+](=O)[O-])c(Sc2ccccc2N)s1 | inactive
CC(=O)c1ccc(N=C2SCCCN2C(=O)C2CCCCC2)cc1 | inactive
CC1(C(=O)O)CCC(C(=O)Nc2ccc(Cl)c(Cl)c2)C1(C)C (centres undefined) | 30.1 (active)
Cc1cc(C)cc(OCC(=O)NC(C)c2ccccc2)c1 (centres undefined) | inactive
COc1ccc(CCNc2ncnc3c2nnn3Cc2ccccc2)cc1 | inactive
Nc1ccccc1SC(C[N+](=O)[O-])c1ccccc1 (centres undefined) | 28.1 (active)
Cc1nn(CC2CC2)c(=O)n1N(C)c1ncc(C(F)(F)F)cc1Cl | inactive
COc1ccc(C(=O)NC(=S)NNC(=O)c2c(-c3ccccc3)noc2C)cc1 | 123 (active)
CCNS(=O)(=O)c1ccc(CCC(=O)N2CCN(c3ccc(OC)cc3)CC2)cc1 | inactive
N#Cc1cc([N+](=O)[O-])ccc1NCC1CCCO1 (centres undefined) | inactive

Compound | B-score
Cc1ccc(C(=O)NNC(=O)C(C)Oc2ccc3ccccc3c2)o1 (centres undefined) | inactive
CCCc1nc2c(c(=O)c3ccccc3n2C)c(=O)n1C1CCCCCC1 | 63 (active)
CC(C)CCN1NC2(CCC(C)CC2)NC1=S (centres undefined) | inactive
O=C(Nc1ccc(Cl)cc1)C1c2cccc[n+]2CC(=O)N1Cc1ccc2c(c1)OCO2 (centres undefined) | inactive
N=C(N)SCc1cccc2ccccc12 | 36.5 (active)
Cc1sc2ncn(CC(=O)NCCN(C)C)c(=O)c2c1S(=O)(=O)N1CCC(C)CC1 | inactive
CCC(C)c1ccccc1N1CC(C(=O)N2CCN(S(=O)(=O)c3ccc(F)cc3)CC2)CC1=O (centres undefined) | inactive
Cc1ccc(C(=O)C(C)OC(=O)Cc2n[nH]c(=O)c3ccccc23)cc1C (centres undefined) | inactive
COc1ccc(C)cc1N(CC(=O)N1CCCC1)S(=O)(=O)c1ccccc1 | inactive
COc1ccc(-n2nc(C(=O)NCC(=O)N3CCC(C(N)=O)CC3)c3ccccc3c2=O)cc1OC | inactive
Nc1c(C(=O)c2cccs2)sc2nsc(SCCN3CCCCC3)c12 | 53.3 (active)
CCN(CC)c1ccc(C(=O)Nn2c(C)nc3ccccc3c2=O)cc1 | inactive
O=C(CCN1CCN(C/C=C/c2ccccc2)CC1)Nc1ccccc1Cl | inactive
S=c1[nH]nc(NCCc2ccccc2)s1 | inactive
Fc1ccc2[nH]c3c(N4CCSCC4)ncnc3c2c1 | 29.1 (active)
Cc1nn(C)c(C)c1C(C)NC(=O)c1ccc(OC2CCN(Cc3ccccn3)CC2)cc1 (centres undefined) | inactive
CCOC(=O)C1CCN(C(=O)C2(NC(=O)Nc3cccc(F)c3)CCCCC2)CC1 | inactive
COCCCNC(=O)CN1C(=O)CSc2ccc(S(=O)(=O)N3CCOCC3)cc21 | inactive
CCOC(=O)/C=c1\s/c(=C\c2ccc(C#N)cc2)c(=O)n1CC(=O)Nc1cccc(C)c1C | inactive
CCn1c(SCC(=O)Nc2ccc(C)cc2)nc2nc3c(cc2c1=O)CCCC3 | inactive
